According to ChEMBL document CHEMBL5154945, “Discovery and Optimization of Pyrrolopyrimidine Derivatives as Selective Disruptors of the Perinucleolar Compartment, a Marker of Tumor Progression toward Metastasis” (J Med Chem, 2022):
The source made the active and inactive calls. The rule behind the calls is not given here.

Key:
PC-3M [1] = assay: Antiproliferative activity against human PC-3M cells expressing PTB/GFP fusion protein assessed as reduction of nucleolar volume at 1 to 30 uM measured after 24 hrs by Nucleolar-id Green Detection based confocal microscopic analysis; format: functional, cell-based; settings: dose 1-30 µM, DDE = dose-dependent effect
Method in brief: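 PC-3M cells grown in RPMI 1640 with 10% FBS and penicillin/streptomycin, trypsinized at 70% confluence, and seeded at 2×10^5 cells/mL overnight at 37 °C, 5% CO₂. Medium replaced with compound or 1% DMSO for 24 h. Nucleoli stained with Nucleolar-ID Green and nuclei with Hoechst 33342, then imaged by confocal microscopy. Bright green objects in three images per condition normalized to nuclei count; vehicle set to 100.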

PC-3M [2] = assay: Antiproliferative activity against human PC-3M cells expressing PTB/GFP fusion protein assessed as disruption of RNA synthesis marker NOPP140 at 1 uM measured after 1 hr by DAPI staining based immunofluorescence microscopy; format: functional, cell-based
Method in brief: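 50,000 PC3M cells on chamber slides were treated with 1 μM compound for 1 h at 37 °C, then fixed in 4% paraformaldehyde for 15 min, permeabilized with 0.3% Triton X-100 and blocked in 3% BSA. Primary antibodies were anti-RPA194 (1:200) and anti-NOPP140 (1:100), overnight at 4 °C, followed by secondary antibodies and DAPI mounting. Confocal images at 63×, three images of about 200 cells per group; counts of bright objects were normalized to DAPI-stained nuclei.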

[3] = AUC (0 to 48 hrs) in female BALB/c mouse at 25 mg/kg, ip at 48 hrs by LC-MS/MS analysis; format: ADME, organism-based; parameters: time 48 hrs, dose 25 mg/kg, route ip; settings: in vivo
Method in brief: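 Fed female BALB/c mice, about 6–8 weeks old and 25–30 g, received a single IP dose. The vehicle was 5-10% NMP + 20% PEG400 + 70-75% (25% HP-β-CD in water), with the drug at 2.5/0.5 mg/mL. Blood was taken by retro-orbital puncture under isoflurane into K2EDTA tubes, 3 mice per time point, over 48 h. Plasma was prepared at 2000 g, 5 min, 4 °C, and measured by LC/MS/MS.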

MOLT-4 = assay: Anticancer activity against human MOLT-4 cells assessed as cell growth inhibition; format: functional, cell-based; settings: dose 1-100 µM, DDE = dose-dependent effect
SR = assay: Anticancer activity against human SR cells assessed as cell growth inhibition; format: functional, cell-based; settings: dose 1-100 µM, DDE = dose-dependent effect
HCT-116 = assay: Anticancer activity against human HCT-116 cells assessed as cell growth inhibition; format: functional, cell-based; settings: dose 1-100 µM, DDE = dose-dependent effect
SF-268 = assay: Anticancer activity against human SF-268 cells assessed as cell growth inhibition; format: functional, cell-based; settings: dose 1-100 µM, DDE = dose-dependent effect
SNB-19 = assay: Anticancer activity against human SNB-19 cells assessed as cell growth inhibition; format: functional, cell-based; settings: dose 1-100 µM, DDE = dose-dependent effect
IGROV-1 = assay: Anticancer activity against human IGROV-1 cells assessed as cell growth inhibition; format: functional, cell-based; settings: dose 1-100 µM, DDE = dose-dependent effect
OVCAR-3 = assay: Anticancer activity against human OVCAR-3 cells assessed as cell growth inhibition; format: functional, cell-based; settings: dose 1-100 µM, DDE = dose-dependent effect
OVCAR-4 = assay: Anticancer activity against human OVCAR-4 cells assessed as cell growth inhibition; format: functional, cell-based; settings: dose 1-100 µM, DDE = dose-dependent effect
OVCAR-8 = assay: Anticancer activity against human OVCAR-8 cells assessed as cell growth inhibition; format: functional, cell-based; settings: dose 1-100 µM, DDE = dose-dependent effect
NCI/ADR-RES = assay: Anticancer activity against human NCI/ADR-RES cells assessed as cell growth inhibition; format: functional, cell-based; settings: dose 1-100 µM, DDE = dose-dependent effect
CAKI-1 = assay: Anticancer activity against human CAKI-1 cells assessed as cell growth inhibition; format: functional, cell-based; settings: dose 1-100 µM, DDE = dose-dependent effect
UO-31 = assay: Anticancer activity against human UO-31 cells assessed as cell growth inhibition; format: functional, cell-based; settings: dose 1-100 µM, DDE = dose-dependent effect
DU-145 = assay: Anticancer activity against human DU-145 cells assessed as cell growth inhibition; format: functional, cell-based; settings: dose 1-100 µM, DDE = dose-dependent effect
MCF7 = assay: Anticancer activity against human MCF7 cells assessed as cell growth inhibition; format: functional, cell-based; settings: dose 1-100 µM, DDE = dose-dependent effect
MDA-MB-231 = assay: Anticancer activity against human MDA-MB-231 cells assessed as cell growth inhibition; format: functional, cell-based; settings: dose 1-100 µM, DDE = dose-dependent effect
Hs-578T = assay: Anticancer activity against human Hs-578T cells assessed as cell growth inhibition; format: functional, cell-based; settings: dose 1-100 µM, DDE = dose-dependent effect
BT-549 = assay: Anticancer activity against human BT-549 cells assessed as cell growth inhibition; format: functional, cell-based; settings: dose 1-100 µM, DDE = dose-dependent effect
[4] = molecular target: 5-hydroxytryptamine receptor 1A (Homo sapiens) (UniProt P08908); assay: Binding affinity to 5-HT1A receptor (unknown origin) at 10000 nM by radioligand displacement assay relative to control
[5] = molecular target: 5-hydroxytryptamine receptor 1D (Homo sapiens) (UniProt P28221); assay: Binding affinity to 5-HT1D receptor (unknown origin) at 10000 nM by radioligand displacement assay relative to control
5-hydroxytryptamine receptor 1D (Homo sapiens), sequence (P28221 whole entry): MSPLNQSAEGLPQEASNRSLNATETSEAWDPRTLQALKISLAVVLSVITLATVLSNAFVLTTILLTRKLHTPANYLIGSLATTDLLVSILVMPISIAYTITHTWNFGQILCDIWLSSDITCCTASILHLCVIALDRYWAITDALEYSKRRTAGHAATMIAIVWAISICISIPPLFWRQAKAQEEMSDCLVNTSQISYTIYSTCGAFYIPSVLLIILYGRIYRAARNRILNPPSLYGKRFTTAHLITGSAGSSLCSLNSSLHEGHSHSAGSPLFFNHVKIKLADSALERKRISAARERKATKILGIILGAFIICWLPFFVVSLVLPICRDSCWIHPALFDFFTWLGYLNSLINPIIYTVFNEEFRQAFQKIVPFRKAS

[6] = molecular target: 5-hydroxytryptamine receptor 7 (Homo sapiens) (UniProt P34969); assay: Binding affinity to 5-HT7 receptor (unknown origin) at 10000 nM by radioligand displacement assay relative to control
5-hydroxytryptamine receptor 7 (Homo sapiens), sequence (P34969 whole entry): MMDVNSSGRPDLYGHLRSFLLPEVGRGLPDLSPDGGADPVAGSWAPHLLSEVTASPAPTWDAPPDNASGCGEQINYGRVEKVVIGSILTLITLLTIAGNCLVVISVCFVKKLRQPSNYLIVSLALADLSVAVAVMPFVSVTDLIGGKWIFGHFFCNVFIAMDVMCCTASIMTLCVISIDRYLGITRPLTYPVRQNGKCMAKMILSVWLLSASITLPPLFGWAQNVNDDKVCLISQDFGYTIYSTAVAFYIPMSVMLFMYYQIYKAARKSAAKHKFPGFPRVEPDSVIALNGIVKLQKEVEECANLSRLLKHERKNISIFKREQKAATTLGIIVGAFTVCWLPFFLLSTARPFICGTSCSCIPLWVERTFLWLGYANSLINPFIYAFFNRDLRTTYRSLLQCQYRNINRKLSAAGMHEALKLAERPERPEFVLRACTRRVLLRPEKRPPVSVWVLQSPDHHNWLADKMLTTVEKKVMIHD

[7] = molecular target: Alpha-1A adrenergic receptor (Homo sapiens) (UniProt P35348); assay: Binding affinity to alpha1A receptor (unknown origin) at 10000 nM by radioligand displacement assay relative to control
[8] = molecular target: Alpha-2A adrenergic receptor (Homo sapiens) (UniProt P08913); assay: Binding affinity to alpha2A receptor (unknown origin) at 10000 nM by radioligand displacement assay relative to control
[9] = molecular target: Beta-1 adrenergic receptor (Homo sapiens) (UniProt P08588); assay: Binding affinity to beta1 receptor (unknown origin) at 10000 nM by radioligand displacement assay relative to control
Beta-1 adrenergic receptor (Homo sapiens), sequence (P08588 whole entry, looked up): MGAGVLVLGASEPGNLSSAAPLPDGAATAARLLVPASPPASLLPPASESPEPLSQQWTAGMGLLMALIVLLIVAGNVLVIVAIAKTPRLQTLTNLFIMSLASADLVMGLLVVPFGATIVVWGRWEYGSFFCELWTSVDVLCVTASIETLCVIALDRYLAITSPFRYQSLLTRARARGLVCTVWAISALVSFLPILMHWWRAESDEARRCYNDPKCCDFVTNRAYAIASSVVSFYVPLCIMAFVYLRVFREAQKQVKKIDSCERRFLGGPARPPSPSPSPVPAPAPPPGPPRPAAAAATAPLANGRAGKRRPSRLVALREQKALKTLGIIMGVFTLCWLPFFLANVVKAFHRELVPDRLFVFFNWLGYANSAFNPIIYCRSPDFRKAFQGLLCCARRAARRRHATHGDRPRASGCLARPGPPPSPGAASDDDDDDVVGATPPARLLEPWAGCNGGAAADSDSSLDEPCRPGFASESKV

[10] = molecular target: D(1B) dopamine receptor (Homo sapiens) (UniProt P21918); assay: Binding affinity to D5 receptor (unknown origin) at 10000 nM by radioligand displacement assay relative to control
[11] = molecular target: Delta-type opioid receptor (Homo sapiens) (UniProt P41143); assay: Binding affinity to DOR receptor (unknown origin) at 10000 nM by radioligand displacement assay relative to control
Delta-type opioid receptor (Homo sapiens), sequence (P41143 whole entry): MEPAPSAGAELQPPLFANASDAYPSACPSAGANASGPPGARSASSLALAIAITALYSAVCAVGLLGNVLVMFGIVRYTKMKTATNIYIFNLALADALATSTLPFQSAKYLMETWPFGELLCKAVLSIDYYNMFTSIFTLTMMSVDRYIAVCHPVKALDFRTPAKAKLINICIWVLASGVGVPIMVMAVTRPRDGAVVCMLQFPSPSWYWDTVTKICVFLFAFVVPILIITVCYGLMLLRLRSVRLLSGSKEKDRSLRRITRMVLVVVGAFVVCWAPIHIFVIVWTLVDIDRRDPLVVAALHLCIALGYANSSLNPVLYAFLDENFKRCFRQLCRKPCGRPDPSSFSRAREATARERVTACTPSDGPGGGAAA

[12] = molecular target: Histamine H2 receptor (Homo sapiens) (UniProt P25021); assay: Binding affinity to H2 receptor (unknown origin) at 10000 nM by radioligand displacement assay relative to control
Histamine H2 receptor (Homo sapiens), sequence (P25021 whole entry): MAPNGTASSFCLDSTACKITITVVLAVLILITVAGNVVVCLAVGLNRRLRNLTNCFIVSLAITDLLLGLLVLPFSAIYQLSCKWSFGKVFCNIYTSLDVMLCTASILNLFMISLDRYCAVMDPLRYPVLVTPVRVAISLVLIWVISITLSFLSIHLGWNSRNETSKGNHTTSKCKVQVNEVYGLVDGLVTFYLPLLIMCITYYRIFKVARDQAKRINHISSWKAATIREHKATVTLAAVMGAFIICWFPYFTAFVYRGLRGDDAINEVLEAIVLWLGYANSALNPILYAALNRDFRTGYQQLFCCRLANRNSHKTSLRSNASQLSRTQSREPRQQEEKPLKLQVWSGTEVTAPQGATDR

[13] = molecular target: Muscarinic acetylcholine receptor M1 (Homo sapiens) (UniProt P11229); assay: Binding affinity to M1 receptor (unknown origin) at 10000 nM by radioligand displacement assay relative to control
[14] = molecular target: Muscarinic acetylcholine receptor M2 (Homo sapiens) (UniProt P08172); assay: Binding affinity to M2 receptor (unknown origin) at 10000 nM by radioligand displacement assay relative to control
Muscarinic acetylcholine receptor M2 (Homo sapiens), sequence (P08172 whole entry): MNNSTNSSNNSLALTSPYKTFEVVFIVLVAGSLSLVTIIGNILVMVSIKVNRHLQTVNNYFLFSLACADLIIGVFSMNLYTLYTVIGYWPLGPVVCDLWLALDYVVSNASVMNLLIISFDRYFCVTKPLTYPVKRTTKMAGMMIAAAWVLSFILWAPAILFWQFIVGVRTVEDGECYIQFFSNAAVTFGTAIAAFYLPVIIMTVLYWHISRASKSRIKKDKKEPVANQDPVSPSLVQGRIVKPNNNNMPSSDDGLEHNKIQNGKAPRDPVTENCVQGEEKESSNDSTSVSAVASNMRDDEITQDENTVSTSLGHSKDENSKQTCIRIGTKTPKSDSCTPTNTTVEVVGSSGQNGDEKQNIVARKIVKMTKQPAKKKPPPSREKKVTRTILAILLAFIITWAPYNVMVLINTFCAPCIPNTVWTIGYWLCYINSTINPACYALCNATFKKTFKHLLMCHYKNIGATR

[15] = molecular target: Muscarinic acetylcholine receptor M3 (Homo sapiens) (UniProt P20309); assay: Binding affinity to M3 receptor (unknown origin) at 10000 nM by radioligand displacement assay relative to control
Muscarinic acetylcholine receptor M3 (Homo sapiens), sequence (P20309 whole entry, looked up): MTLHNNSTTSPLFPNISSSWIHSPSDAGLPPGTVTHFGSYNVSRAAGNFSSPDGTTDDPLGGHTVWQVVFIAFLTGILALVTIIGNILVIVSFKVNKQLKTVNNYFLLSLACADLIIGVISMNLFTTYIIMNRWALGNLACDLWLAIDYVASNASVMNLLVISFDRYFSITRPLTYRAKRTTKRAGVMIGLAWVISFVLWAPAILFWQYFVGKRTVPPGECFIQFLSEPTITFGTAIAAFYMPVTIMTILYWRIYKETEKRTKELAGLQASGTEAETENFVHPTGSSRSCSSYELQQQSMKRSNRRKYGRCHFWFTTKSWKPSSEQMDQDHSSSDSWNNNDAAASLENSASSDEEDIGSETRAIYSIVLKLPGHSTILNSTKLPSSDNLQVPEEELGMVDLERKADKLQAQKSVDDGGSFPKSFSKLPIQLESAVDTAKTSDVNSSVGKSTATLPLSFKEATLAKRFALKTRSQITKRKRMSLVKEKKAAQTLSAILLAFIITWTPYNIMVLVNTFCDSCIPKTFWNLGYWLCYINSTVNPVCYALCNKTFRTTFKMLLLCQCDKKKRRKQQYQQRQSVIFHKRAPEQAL

[16] = molecular target: Mu-type opioid receptor (Homo sapiens) (UniProt P35372); assay: Binding affinity to MOR receptor (unknown origin) at 10000 nM by radioligand displacement assay relative to control
Mu-type opioid receptor (Homo sapiens), sequence (P35372 whole entry): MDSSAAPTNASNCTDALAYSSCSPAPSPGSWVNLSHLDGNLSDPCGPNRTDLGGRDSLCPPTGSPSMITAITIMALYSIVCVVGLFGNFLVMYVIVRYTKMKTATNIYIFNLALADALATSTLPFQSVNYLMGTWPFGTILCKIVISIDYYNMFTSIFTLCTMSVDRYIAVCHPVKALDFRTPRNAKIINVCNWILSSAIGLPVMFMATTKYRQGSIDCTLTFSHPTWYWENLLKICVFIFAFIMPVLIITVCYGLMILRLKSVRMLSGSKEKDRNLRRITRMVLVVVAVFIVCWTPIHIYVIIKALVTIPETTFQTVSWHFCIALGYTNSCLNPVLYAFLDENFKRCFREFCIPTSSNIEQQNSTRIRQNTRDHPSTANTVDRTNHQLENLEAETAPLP

[17] = molecular target: Sodium-dependent serotonin transporter (Homo sapiens) (UniProt P31645); assay: Binding affinity to SERT receptor (unknown origin) at 10000 nM by radioligand displacement assay relative to control
Sodium-dependent serotonin transporter (Homo sapiens), sequence (P31645 whole entry, looked up): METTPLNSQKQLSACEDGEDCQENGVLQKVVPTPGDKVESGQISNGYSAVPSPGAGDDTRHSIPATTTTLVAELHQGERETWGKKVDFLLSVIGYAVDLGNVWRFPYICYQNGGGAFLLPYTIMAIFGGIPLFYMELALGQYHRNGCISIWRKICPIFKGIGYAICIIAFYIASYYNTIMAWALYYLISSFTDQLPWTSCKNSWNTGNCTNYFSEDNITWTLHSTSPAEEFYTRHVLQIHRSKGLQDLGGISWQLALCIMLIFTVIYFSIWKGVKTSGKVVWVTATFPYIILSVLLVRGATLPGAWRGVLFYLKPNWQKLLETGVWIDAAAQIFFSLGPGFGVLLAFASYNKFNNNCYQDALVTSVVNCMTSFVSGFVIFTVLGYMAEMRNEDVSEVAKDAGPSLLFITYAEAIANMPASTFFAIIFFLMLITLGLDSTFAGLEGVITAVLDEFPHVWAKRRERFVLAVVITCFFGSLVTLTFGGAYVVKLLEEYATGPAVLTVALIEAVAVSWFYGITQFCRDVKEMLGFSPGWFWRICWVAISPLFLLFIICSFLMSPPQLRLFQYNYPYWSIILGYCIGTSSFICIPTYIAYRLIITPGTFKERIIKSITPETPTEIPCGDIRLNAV

Histamine H1 receptor = Histamine H1 receptor (Homo sapiens, UniProt P35367); assay: Binding affinity to H1 receptor (unknown origin) by radioligand displacement assay
Histamine H1 receptor, sequence (P35367 whole entry): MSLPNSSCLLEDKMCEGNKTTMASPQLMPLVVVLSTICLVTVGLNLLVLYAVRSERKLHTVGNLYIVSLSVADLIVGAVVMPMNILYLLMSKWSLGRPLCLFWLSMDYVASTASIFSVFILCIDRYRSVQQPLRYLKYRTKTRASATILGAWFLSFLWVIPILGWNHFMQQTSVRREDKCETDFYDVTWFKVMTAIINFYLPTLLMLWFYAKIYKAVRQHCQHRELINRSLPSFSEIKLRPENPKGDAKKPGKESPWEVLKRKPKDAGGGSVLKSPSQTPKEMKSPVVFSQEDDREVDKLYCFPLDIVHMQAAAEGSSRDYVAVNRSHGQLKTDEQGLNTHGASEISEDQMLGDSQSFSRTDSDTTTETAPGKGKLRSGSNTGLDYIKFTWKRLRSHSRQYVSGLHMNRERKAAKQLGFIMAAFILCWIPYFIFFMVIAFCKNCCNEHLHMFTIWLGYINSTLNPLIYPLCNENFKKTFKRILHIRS

[18] = mouse, in vivo, ip, 50 mg/kg, 48 h

SMILES: N=c1c2c(-c3ccccc3)c(-c3ccccc3)n(Cc3ccccc3)c2ncn1[C@H]1CC[C@H](O)CC1 [ML-246]
- Activity (PC-3M [1]): Dde
- Activity (PC-3M [2]): Active
- AUC [3]: 57.64 µM·h
- Activity (MOLT-4): Dde
- Activity (SR): Dde
- Activity (HCT-116): Dde
- Activity (SF-268): Dde
- Activity (SNB-19): Dde
- Activity (IGROV-1): Dde
- Activity (OVCAR-3): Dde
- Activity (OVCAR-4): Dde
- Activity (OVCAR-8): Dde
- Activity (NCI/ADR-RES): Dde
- Activity (CAKI-1): Dde
- Activity (UO-31): Dde
- Activity (DU-145): Dde
- Activity (MCF7): Dde
- Activity (MDA-MB-231): Dde
- Activity (Hs-578T): Dde
- Activity (BT-549): Dde
- Activity [4]: < 50%
- Activity [5]: < 50%
- Activity [6]: < 50%
- Activity [7]: < 50%
- Activity [8]: < 50%
- Activity [9]: < 50%
- Activity [10]: < 50%
- Activity [11]: < 50%
- Activity [12]: < 50%
- Activity [13]: < 50%
- Activity [14]: < 50%
- Activity [15]: < 50%
- Activity [16]: < 50%
- Activity [17]: < 50%
- Ki (Histamine H1 receptor): 3.56 µM
- Tmax [18]: 30 min
